{
  "source": "paper PMC8082945",
  "about": "(Journal of medicinal chemistry, 2020)",
  "key": {"[1]": {"system": "BxPC-3 pancreatic cancer cells", "experiment": "MTT cytotoxicity assay in BxPC-3 cells", "assay_type": "cell-based", "details": "read-out: IC50 BxPC-3, 72 h, mean ± sd, three independent experiments", "in_short": "(§1)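 Cells kept in RPMI 1640 with 10% FBS, under 35 passages, mycoplasma-free. Seeded in 96-well plates and attached overnight. Exposed to test compound or DMSO for 72 h, then 0.3 mg/mL MTT for 3 h at 37 °C. Medium removed, formazan dissolved in DMSO with 15 min shaking, absorbance read at 570 nm. IC50 obtained by curve fitting; mean ± SD from at least three independent experiments.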"}, "[2]": {"system": "MIA PaCa-2 pancreatic cancer cells", "experiment": "MTT cytotoxicity assay in MIA PaCa-2 cells", "assay_type": "cell-based", "details": "read-out: IC50 MIA PaCa-2, 72 h, mean ± sd, three independent experiments", "in_short": "as §1"}, "[3]": {"system": "PANC-1 pancreatic cancer cells", "experiment": "MTT cytotoxicity assay in PANC-1 cells", "assay_type": "cell-based", "details": "read-out: IC50 PANC-1, 72 h, mean ± sd, three independent experiments", "in_short": "as §1"}, "[4]": {"system": "LRPPRC and PNPT1", "experiment": "Immunoblot of LRPPRC and PNPT1 expression", "assay_type": "cell-based", "details": "MIA PaCa-2 cells, 3 × IC50, 4 h", "in_short": "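Cells seeded at 3.5 × 10^5 per 6-well were treated for 1 h or 4 h (H2O2 comparator 150 μM). Lysis was in RIPA with protease/phosphatase inhibitors, then sonication and BCA. 25 μg protein was run on 10% SDS-PAGE and transferred to PVDF. Blocking: 5% milk. Primary antibodies 1:500–1:1000 overnight at 4 °C, Dylight 800 secondary 1:6000 for 1 h. Infrared imaging; band densities normalized to loading controls.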"}, "[5]": {"system": "STAT3", "experiment": "Immunoblot of STAT3 phosphorylation and pH2AX", "assay_type": "cell-based", "details": "MIA PaCa-2 and PANC-1 cells, 4 h", "in_short": "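Cells seeded at 3.5 × 10^5/well (6-well) and treated 4 h at indicated concentrations. Lysed in RIPA with protease and phosphatase inhibitors, sonicated and centrifuged. 25 μg protein run on 10% SDS-PAGE and transferred to PVDF. Blocked in 5% milk; primary antibodies (STAT3, pSTAT3, pH2AX, GAPDH; 1:500–1:1000) overnight at 4 °C; infrared secondary 1:6000, 1 h RT. Signals normalised to loading control.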"}, "[6]": {"system": "MIA PaCa-2 cells", "experiment": "Lipid ROS measurement", "assay_type": "cell-based", "details": "24 h treatment, BODIPY C11", "in_short": "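After compound exposure, MIA PaCa-2 cells received 10 μM C11-BODIPY for 30 min at 37 °C. They were washed twice with DPBS and read in HBSS on a plate reader at Ex/Em 581/591 nm (reduced dye) and 488/510 nm (oxidized dye). The Texas Red/FITC emission ratio was calculated; significance by unpaired Student's t-test.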"}, "[7]": {"experiment": "PK study in CD-1 mice", "assay_type": "in vivo", "details": "for Concentration at 7 h in mouse plasma, IP: IP 10 mg/kg, 10 mg/kg; for Concentration at 7 h in mouse plasma, IP / Concentration at 7 h in mouse plasma, PO: n=2, individual values; for Survival of mice after IV injection: IV 10 mg/kg; for Concentration at 7 h in mouse plasma, PO: PO 20 mg/kg, 20 mg/kg", "in_short": "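CD-1 mice dosed IP (10 mg/kg), PO (20 mg/kg) or IV (10 mg/kg). Blood drawn at 0.5, 2, 4 and 7 h using heparinized calibrated pipettes and centrifuged at 15,000 rpm for 10 min. Plasma collected, frozen at −80 °C, and assayed by LC-MS/MS.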"}, "[8]": {"system": "GSH/GSSG ratio", "experiment": "GSH/GSSG-Glo assay", "assay_type": "cell-based", "details": "MIA PaCa-2 cells, 2 h and 4 h treatment", "in_short": "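Luminescent GSH/GSSG-Glo kit. 15,000–20,000 cells/well attached overnight, then were treated. Medium was removed and cells were lysed in Total or Oxidized Glutathione Reagent (5 min shaking). Luciferin Generation Reagent was added for 30 min at room temperature, then Detection Reagent; luminescence was read after 15 min equilibration. Ratio from net RLU = (total glutathione − GSSG)/(GSSG/2).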"}, "[9]": {"system": "mouse colon cancer cell line CT-26", "experiment": "CT-26 subcutaneous tumor study in Balb/c mice", "assay_type": "in vivo", "details": "n=5, preliminary study"}, "[10]": {"system": "MIA PaCa-2 cells", "experiment": "Cellular ROS measurement", "assay_type": "cell-based", "details": "for Cellular ROS: MIA PaCa-2 cells, 0-4 h, 30 min", "in_short": "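MIA PaCa-2 cells (RPMI 1640, 10% FBS, 37 °C, 5% CO2) seeded at 1.8 × 10^4 cells/well and attached overnight. Cells loaded with 10 μM CM-H2DCFDA in HBSS for 40 min at 37 °C, then washed twice with DPBS. Test compound added in HBSS at set concentrations. Fluorescence read at Ex 483/Em 530 nm over time. TBHP served as positive control.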"}, "[11]": {"target": "T1, GPX4 (Homo sapiens, UniProt P36969)", "T1 sequence (P36969 1-197)": "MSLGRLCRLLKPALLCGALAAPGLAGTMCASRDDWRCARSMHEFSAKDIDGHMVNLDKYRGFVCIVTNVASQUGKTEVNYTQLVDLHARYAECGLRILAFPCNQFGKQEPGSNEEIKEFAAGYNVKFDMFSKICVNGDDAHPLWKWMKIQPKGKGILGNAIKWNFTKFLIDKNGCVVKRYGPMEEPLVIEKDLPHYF", "experiment": "Cellular thermal shift assay", "assay_type": "cell-based", "details": "pancreatic cancer cells, 100 μM, 1 h", "in_short": "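MIA PaCa-2 or PANC-1 cells seeded at 3 × 10^6 per 10 cm dish, attached overnight, then exposed to 100 μM test compound or DMSO for 1 h. After heating, supernatants were resolved on 10% SDS gels and immunoblotted for GPX4. Bands were quantified to derive a GPX4 melting temperature.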"}, "[12]": {"system": "pancreatic cancer cells", "experiment": "Colony formation assay, drug combinations", "assay_type": "cell-based", "in_short": "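Cells seeded in 96-well plates: 300/well for MIA PaCa-2, 600/well for PANC-1 and BxPC-3; attached overnight. Partner drug added 1 h before test compound, with continuous exposure. Incubation ran 7–9 days, until control wells were 80–90% confluent. Stained with 0.05% crystal violet for 30 min, washed, dried and imaged. Synergy scored with HSA and Bliss models.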"}, "[13]": {"experiment": "Tissue distribution analysis in mice", "assay_type": "in vivo", "details": "mouse, colon, intravenous, 10 mg/kg", "in_short": "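Tissue homogenised with bead beating in dissociation solvent at five-fold tissue weight. 30 μL homogenate mixed with 30 μL acetonitrile and 140 μL internal standard, vortexed, and centrifuged at 3500 g for 10 min. Supernatant analysed by LC-MS against calibration curves made in spiked blank homogenate.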"}},
  "note": "Several values for one entry are separate records, joined by “and”; a condition that tells them apart may be missing. Identical values can stand only once.",
  "data": [
    {"molecule": "6-(9H-Fluoren-4-ylamino)quinazoline-5,8-dione [QD390]", "values": [
      {"measurement": "IC50", "setting": "[1]", "result": "4.5 ± 0.6", "unit": "µM"},
      {"measurement": "IC50", "setting": "[2]", "result": "3.1 ± 1.5", "unit": "µM"},
      {"measurement": "IC50", "setting": "[3]", "result": "4.7 ± 1.5", "unit": "µM"}
    ]},
    {"molecule": "CC(=O)c1cc2c(o1)C(=O)c1ccccc1C2=O", "note": "[Napabucasin, reference compound]", "values": [
      {"measurement": "Protein expression of LRPPRC and PNPT1", "setting": "[4]", "result": "decreased the protein expression of these two genes"}
    ]},
    {"molecule": "CN1CCN(c2ccc(NC3=CC(=O)c4ncncc4C3=O)cc2)CC1", "note": "[QD394, 6-(4-(4-Methylpiperazin-1-yl)phenylamino)quinazoline-5,8-dione]", "values": [
      {"measurement": "Phosphorylation of H2AX (DNA damage biomarker)", "setting": "[5]", "result": "increased the phosphorylation of H2AX"},
      {"measurement": "Phosphorylation of STAT3", "setting": "[5]", "result": "inhibited the phosphorylation of STAT3"},
      {"measurement": "Lipid ROS (lipid peroxidation)", "setting": "[6]", "result": "significantly increased lipid ROS in a dose-dependent manner"},
      {"measurement": "Concentration at 7 h in mouse plasma, IP", "setting": "[7]", "result": 5.0, "unit": "ng/mL"},
      {"measurement": "Survival of mice after IV injection", "setting": "[7]; n=3, 10 mg/kg", "result": "two out of three mice administered with QD394 via IV injection died and 2 out of 3 mice died"},
      {"measurement": "Concentration at 7 h in mouse plasma, PO", "setting": "[7]", "result": "23.3 ng/mL and 25.8 ng/mL"},
      {"measurement": "GSH/GSSG ratio", "setting": "[8]", "result": "significantly decreased the GSH/GSSG ratio"},
      {"measurement": "Tumor shrinkage, QD394 IP group", "setting": "[9]; CT-26, IP 20 mg/kg", "result": "Three out of five mice displayed tumor shrinkage"},
      {"measurement": "Protein expression of LRPPRC and PNPT1", "setting": "[4]", "result": "significantly decreased their expression at 4 h"},
      {"measurement": "Cellular ROS", "setting": "[10]", "result": "time-dependent cellular ROS accumulation"},
      {"measurement": "Intracellular ROS level among analogs", "setting": "[10]; after 1 h compound treatment", "result": "highest level of intracellular ROS"},
      {"measurement": "Effect on GPX4 protein stability (CETSA)", "setting": "[11]", "result": "destabilized GPX4 protein"},
      {"measurement": "Combination with napabucasin", "setting": "[12]; MIA PaCa-2 and PANC-1 cells", "result": "synergism"},
      {"measurement": "Combination with As2O3", "setting": "[12]; pancreatic cancer cells", "result": "sensitizes cells to As2O3"},
      {"measurement": "Combination with olaparib", "setting": "[12]; pancreatic cancer cells", "result": "synergistic effects"}
    ]},
    {"molecule": "CC1=C(Nc2ccc(N3CCN(C)CC3)cc2)C(=O)c2cncnc2C1=O", "note": "[QD394-Me, 7-Methyl-6-((4-(4-methylpiperazin-1-yl)phenyl)amino)quinazoline-5,8-dione]", "values": [
      {"measurement": "Lipid ROS (lipid peroxidation)", "setting": "[6]", "result": "increased lipid ROS significantly in a dose-dependent manner"},
      {"measurement": "Concentration at 7 h in mouse plasma, IP", "setting": "[7]", "result": "6.7 ng/mL and 1.1 ng/mL"},
      {"measurement": "Survival of mice after IV injection", "setting": "[7]; n=3", "result": "all three mice that received IV injections of QD394-Me survived"},
      {"measurement": "Concentration at 7 h in mouse plasma, PO", "setting": "[7]", "result": 4.2, "unit": "ng/mL"},
      {"measurement": "concentration at 1 h", "setting": "[13]", "result": "~300", "unit": "ng/g"},
      {"measurement": "Tumor shrinkage, QD394-Me IV group", "setting": "[9]; CT-26, IV 10 mg/kg", "result": "Three out of five mice displayed tumor shrinkage"},
      {"measurement": "Protein expression of LRPPRC and PNPT1", "setting": "[4]", "result": "significantly decreased protein expression of LRPPRC and PNPT1"},
      {"measurement": "Cellular ROS", "setting": "[10]", "result": "significantly increased cellular ROS"},
      {"measurement": "Effect on GPX4 protein stability (CETSA)", "setting": "[11]", "result": "destabilized GPX4 protein"}
    ]}
  ]
}
